Assay outcomes deposited in PubChem by several laboratories.
eIF4E 4G PPI: blocks eIF4E binding to eIF4G | P63073+Q04637 | TR-FRET eIF4E-eIF4GI(517-606) binding, 2 h | inhibition, % at 21.7 µM | 0.37% of 220,000 active | AID 782;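 note: 0% = full FRET control wells and 100% = background wells lacking eIF4GI fragment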
RBBP9 inh: human RBBP9 hydrolase inhibition | O75884 | recombinant RBBP9, FP-Rh probe fluorescence polarization | inhibition, % at 7.94 µM | 0.2% of 220,000 active;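 active = inhibition above the campaign mean of all tested compounds plus 3 SD, cut at about 14% in these data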;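 note: plate controls were DMSO wells with RBBP9 for no effect and wells lacking RBBP9 protein for full effect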
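System: RBBP9 protein / Buffer or medium: Tris/NaCl buffer pH 8.0 with 0.1% Pluronic / Probe or stimulus: Serine-hydrolase probe FP-Rh, 375 nM pre-mixing / Dosing: 7.94 µM single dose, 0.794% DMSO / Times: enzyme-compound preincubation 30 min, then probe labeling 45 min, 25 °C / Technique: fluorescence polarization (mP), excitation 525 nm, emission 598 nm / Replication: singlicate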
WT yeast gro inh: growth inhibition of WT yeast, mitochondrial fusion screen; mitochondrial fusion phenotypic screen, WT strain; 2.1% of 190,000 active; inhibition, % at 10 µM; in the data active = inhibition above about 58%; tested in S. cerevisiae
14-3-3 Bad PPI: disrupts binding of bovine 14-3-3 zeta to phospho-Bad peptide | TR-FRET 14-3-3zeta/Dy647-pBad peptide displacement, 1 h | inhibition, % at 21.7 µM | P63103 | 0.71% of 220,000 active;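 active = inhibition above about 70%, limit read from the data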;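 note: 0% = full 14-3-3 plus peptide FRET controls and 100% = background without 14-3-3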
NCF1 inh: blocks human p47phox regulatory protein of NADPH oxidases; P14598; p47phox/p22phox peptide binding, fluorescence polarization, 2 h; 0.53% of 220,000 active; inhibition, % at 24.7 µM;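 note: 0% = p47phox with labelled peptide and 100% = labelled peptide alone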
Target sequence (P14598 whole entry, looked up): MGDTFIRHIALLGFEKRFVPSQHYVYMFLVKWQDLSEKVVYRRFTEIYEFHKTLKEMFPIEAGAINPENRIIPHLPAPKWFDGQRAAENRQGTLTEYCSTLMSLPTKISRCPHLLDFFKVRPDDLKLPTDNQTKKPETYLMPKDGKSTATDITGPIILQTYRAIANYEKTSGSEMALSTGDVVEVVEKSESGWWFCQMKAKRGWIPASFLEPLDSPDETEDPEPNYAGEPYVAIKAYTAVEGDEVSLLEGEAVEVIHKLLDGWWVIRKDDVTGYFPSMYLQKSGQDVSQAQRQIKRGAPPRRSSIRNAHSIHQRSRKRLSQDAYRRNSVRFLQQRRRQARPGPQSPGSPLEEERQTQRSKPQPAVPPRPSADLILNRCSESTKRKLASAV
EBV gp42 inh: EBV gp42 inhibition. 0.42% of 220,000 active. AID 1085. Fluorescence polarization binding assay, mP read-out. Q1HVG2. inhibition, % (tested at 21.74 µM); in the data active = inhibition above about 50%
Target sequence (Q1HVG2 whole entry, looked up): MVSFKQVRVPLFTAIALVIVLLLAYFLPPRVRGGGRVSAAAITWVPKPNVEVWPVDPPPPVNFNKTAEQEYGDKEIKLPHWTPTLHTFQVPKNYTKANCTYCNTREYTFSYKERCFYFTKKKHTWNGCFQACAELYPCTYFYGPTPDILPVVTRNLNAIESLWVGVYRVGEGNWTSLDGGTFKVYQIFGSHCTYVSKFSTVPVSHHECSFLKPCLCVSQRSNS
* marks the source's active call; other numbers are inactive results; x = no result given; [ ] = another dose, or the depositor's remark. A selection: hits, their analogues and other compounds. The true share with any hit is near 3.7%.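 Rule for the calls, unless noted: active = inhibition above about 30% (limit read from the data); inactive = the rest.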

SMILES | eIF4E 4G PPI | RBBP9 inh | WT yeast gro inh | 14-3-3 Bad PPI | NCF1 inh | EBV gp42 inh
CCOC(=O)c1sc(N)c(C(N)=O)c1C | 1 | 1 | 5 | -4 | 30* | -4
CC(C)(C)c1ccc(C(=O)OC/C(O)=C(\C#N)c2nc3ccccc3s2)cc1 | 6 | -8 | 2 | 1 | -33 | -16
NC(=O)c1ccsc1NC(=O)COC(=O)Cc1cccc2ccccc12 | 9 | 1 | 78* | -2 | -21 | -3
COC(=O)c1n[nH]n(-c2cc(Cl)cc(Cl)c2)c1=O | 3 | -8 | x | -1 | 0 | 5
CC(C)(C)c1ccc(OCCC(=O)NC2=NCCS2)cc1 | 3 | 5 | 76* | 4 | -8 | -10
NC(=O)Cc1cn(-c2ncc(C(F)(F)F)cc2Cl)c2ccccc12 | 5 | 4 | 0 | -9 | -5 | -10
NC(=O)c1cc(-c2ccccc2)nc(N2CCOCC2)n1 | -4 | 5 | -1 | -3 | -9 | -21
O=C(NC1CCCCCC1)c1cccs1 | 1 | -5 | 5 | -3 | -10 | 3
CCOc1ccc(-c2nnn(CC(=O)Nc3ccccc3OC)n2)cc1OCC | 4 | -8 | -6 | -5 | 31* | -24
CNC(=S)NNC(=O)c1cc(C(C)(C)C)nn1Cc1ccc(F)cc1 | 3 | -3 | x | -3 | -46 | -14
C/C(N)=C(/C#N)C(=O)CSc1cc(C)c2cc(C)cc(C)c2n1 | -6 | -7 | 13 | -12 | -39 | -23
CCC(=C(c1ccc(OC)cc1)c1ccc(OC)cc1)c1cn(CC(O)CN2CCN(C)CC2)c2ccccc12 (configuration not stated) | 0 | 2 | 80* | 96*[fluorescence artefact?] | 78* | -2
CCCOc1ccc(-c2nc(OCC)c3ccccc3n2)cc1 | -7 | 7 | 60* | -13 | -11 | -7
Cn1cc(C(=O)c2ccc(Cl)cc2Cl)cc1C(=O)N/N=C(\N)COc1ccccc1 | 12 | 0 | -2 | -18 | -4 | -5
COc1ccc2c(c1)NC(c1ccc(N(C)C)cc1)c1cccn1-2 (configuration not stated) | 13 | 1 | x | -8 | -60 | -8
COc1ccccc1NC(=O)N1CCCC1C(=O)Nc1nnc(C(C)C)s1 (configuration not stated) | 7 | -1 | 13 | 78*[fluorescence artefact?] | 3 | -2
CC(C)Cn1c(O)c(/C=C2\C=NN=C2c2ccccc2)sc1=S | -4 | 0 | 63* | -1 | -7 | -5
CC(=O)c1ccc(NC(=O)Nc2cccc(Cl)c2)cc1 | 10 | -18 | 72* | 17 | -13 | 1
COC(=O)c1sccc1NC(=S)N1CCN(c2cccc(C)c2C)CC1 | -2 | -3 | 74* | -10 | -14 | -11
CC(c1ccccc1)N(CC(=O)NC1CCCCC1)S(=O)(=O)c1cccc(C(F)(F)F)c1 (configuration not stated) | 3 | 1 | 69* | 5 | -7 | -21
C=CCn1c(COc2ccc(Cl)cc2)nnc1SCC(=O)c1c(N)n(C)c(=O)n(C)c1=O | 4 | -7 | -10 | 33 | 7 | -5
C=C1C(=O)C=C2CN(C(=O)c3ccccc3)[C@@](Cc3ccc(F)cc3)(C(=O)OC)[C@@H]12 | -5 | -7 | 74* | -4 | -15 | -2
O=C(Nc1nc(-c2ccco2)cs1)c1ccccc1 | 5 | -7 | 18 | -28 | -19 | -8
Cc1cc(-c2sccc2C)nc(-n2cccc2)n1 | 3 | -7 | 68* | 3 | -4 | -19
COn1c(C)c(C)c2c3nonc3ccc21 | 4 | -9 | x | 95* | -15 | -15
SMILES | eIF4E 4G PPI | RBBP9 inh | WT yeast gro inh | 14-3-3 Bad PPI | NCF1 inh | EBV gp42 inh
COc1cc(/C=C2\N=C(c3ccccc3)OC2=O)ccc1OCc1c(C)no[n+]1[O-] | 7 | -5 | -2 | -6 | -8 | 24
O=C1CC(c2ccc(O)c(O)c2)Oc2cc(O)cc(O)c21 (configuration not stated) | -13 | x | x | 5 | -3 | -19
CCn1c2ccccc2c2nnc(SCC(N)=O)nc21 | -3 | 4 | 36 | -4 | -9 | -3
Cc1ccc(NC(=S)NC(=O)c2ccc(F)cc2)cc1S(=O)(=O)Nc1cccc(Cl)c1 | -7 | -11 | 16 | -6 | -11 | -5
O=C(c1cccc(F)c1)N1CCN(c2cc(N3CCCCC3)c(F)cc2[N+](=O)[O-])CC1 | 4 | 12 | 61* | 3 | -12 | -3
COc1ccc(-c2nc(-c3ccccc3)c(-c3cc([N+](=O)[O-])ccc3C)[nH]2)cc1OC | 8 | -6 | 45 | 5 | -32 | -19
O=C(/C=C1\C(=O)Nc2ccccc21)/C=C1\C(=O)Nc2ccccc21 | 18 | 14 | x | 93* | 29 | -3
COc1cc(C(=O)NCc2ccc(C(=O)NCC(OC)OC)cc2)cc(OC)c1OC | 63* | -5 | 12 | 72* | -2 | -11
Cc1nc(NC(=O)c2ccccc2)sc1-c1csc(Nc2ccc(Cl)cc2Cl)n1 | -20 | 0 | 10 | 76*[fluorescence artefact?] | -22 | -8
Cc1cccc(N2CC(C(=O)O)CC2=O)c1C (configuration not stated) | 1 | 2 | x | 5 | 0 | -7
Cc1ccc(-c2nnc(N3CCC(C)CC3)c3ccccc23)cc1C | -1 | -10 | 82* | -6 | -5 | 4
O=C1c2ccccc2NC(c2ccc(Cl)cc2Cl)N1Cc1ccccc1 (configuration not stated) | -8 | -10 | 81* | -1 | -8 | -18
CN1CCN(CC(O)COc2ccc(C34CC5CC(CC(C5)C3)C4)cc2)CC1 (configuration not stated) | -18 | -5 | 97* | -133 | 73* | -5
CC1CCN(Cc2c(O)ccc3c2O/C(=C\c2ccco2)C3=O)CC1 | 7 | -3 | -9 | 4 | -45 | 35
CNC(=O)C(=O)N/N=C/c1cccnc1 | -1 | 0 | x | 8 | 6 | -4
Cc1ccc(NC(=O)CCC(=O)N/N=C/c2cccs2)cc1C | -4 | -4 | -4 | -3 | -12 | -9
COc1ccc2c3c([nH]c2c1)C1CC2C(CC(O)C(OC)C2C(=O)O)CN1CC3 (configuration not stated) | 2 | 7 | x | -3 | -3 | 6
NC(=O)c1ccccc1OC1CCC1 | 3 | -7 | x | -3 | -8 | -18
Cc1cccc(-n2cc(-c3ccccc3)c3c(N4CCOCC4)ncnc32)c1 | 3 | -5 | 7 | -3 | -2 | 13
CCS(=O)(=O)CCSc1nc2c(cc1C#N)CCCC2 | 4 | -7 | 61* | 6 | -3 | -15
Cc1cc(CN(C)C(=O)CC2C(=O)NCCN2Cc2c(F)cccc2Cl)on1 (configuration not stated) | 1 | -6 | x | -5 | 2 | -8
CC12CCC(C(=O)N/N=C/c3ccc(O)cc3O)(OC1=O)C2(C)C (configuration not stated) | -1 | 0 | x | -21 | -5 | -7
O=C(O)COc1ccccc1-c1ccccc1 | 3 | 1 | x | -3 | -3 | -10
CC(C)(CN1CCc2ccccc2C1)NS(=O)(=O)c1ccc(Cl)cc1 | -2 | -8 | x | 0 | -7 | 0
COC(=O)c1c(NC(NC(=O)C(C)C)C(Cl)(Cl)Cl)sc2c1CCC2 (configuration not stated) | 14 | -1 | 60* | -8 | -9 | 10
